Assay results: ChEMBL document CHEMBL1641447, “Rational design and synthesis of potent aminoglycoside antibiotics against resistant bacterial strains” (2011)
≈ marks a conversion by molar mass, not a printed value.

Key:
Type in all cases: functional
Staphylococcus aureus [1] = experiment: Antibacterial activity against methicillin-resistant Staphylococcus aureus ATCC 33591 after 16-20 hrs by microdilution broth method
Method in brief: (§1)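 CLSI broth microdilution on hydrochloride salts (HPLC purity over 98%). Actively growing broth cultures were adjusted to McFarland 0.5 and added to 2-fold drug dilutions to give a final inoculum of […]. Trays were covered and incubated at 37 °C for 16–20 h. MIC ([…]) was taken as the lowest concentration preventing visible growth. Tests were run in triplicate.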

Pseudomonas aeruginosa = experiment: Antibacterial activity against Pseudomonas aeruginosa ATCC 27853 after 16-20 hrs by microdilution broth method
Method in brief: (§2)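 CLSI broth microdilution with test agents as hydrochloride salts (HPLC purity over 98%), twofold dilutions in 96-well trays. Actively growing broth cultures were diluted to McFarland 0.5 for the inoculum. Trays were covered and incubated at 37 °C for 16–20 h. MIC (µg/mL) was the lowest concentration without visible growth; triplicate runs.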

[2] = test system: Staphylococcus epidermidis; experiment: Antibacterial activity against Staphylococcus epidermidis ATCC 12228 after 16-20 hrs by microdilution broth method; method in brief: as §2
Escherichia coli [3] = experiment: Antibacterial activity against Escherichia coli ATCC 25922 after 16-20 hrs by microdilution broth method; method in brief: as §2
Klebsiella pneumoniae = experiment: Antibacterial activity against Klebsiella pneumoniae ATCC 700603 after 16-20 hrs by microdilution broth method; method in brief: as §2
Mortierella alpina = experiment: Antibacterial activity against Mortierella alpina ATCC 32221 after 16-20 hrs by microdilution broth method
[4] = test system: Staphylococcus epidermidis; experiment: Antibacterial activity against Staphylococcus epidermidis 07-9 clinical isolate expressing APH(30)-IIIa after 16-20 hrs by microdilution broth method
Method in brief: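 Clinical isolate from a Beijing Friendship Hospital patient (2007), with aph(3′)-IIIa confirmed by PCR. CLSI broth microdilution with hydrochloride salts in twofold dilutions, inoculum from actively growing culture at McFarland 0.5, 37 °C for 16–20 h in covered trays. MIC (µg/mL) was the lowest concentration inhibiting visible growth; triplicate runs.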

Escherichia coli [5] = experiment: Antibacterial activity against Escherichia coli BL21 expressing pET29a engineering strain expressing APH(30)-Ia after 16-20 hrs by microdilution broth method; method in brief: as §1
[6] = test system: Staphylococcus epidermidis; experiment: Antibacterial activity against methicillin-resistant isolate Staphylococcus epidermidis 08-18 after 16-20 hrs by microdilution broth method; method in brief: as §1
Enterococcus faecalis = experiment: Antibacterial activity against Enterococcus faecalis ATCC 29212 after 16-20 hrs by microdilution broth method; method in brief: as §2
Escherichia coli [7] = experiment: Antibacterial activity against Escherichia coli ATCC 35218 after 16-20 hrs by microdilution broth method; method in brief: as §2
Staphylococcus aureus [8] = experiment: Antibacterial activity against Staphylococcus aureus ATCC 29213 after 16-20 hrs by microdilution broth method; method in brief: as §2

SMILES | MIC (Staphylococcus aureus [1]) [µg/mL] | MIC (Pseudomonas aeruginosa) [µg/mL] | MIC [2] [µg/mL] | MIC (Escherichia coli [3]) [µg/mL] | MIC (Klebsiella pneumoniae) [µg/mL] | MIC (Mortierella alpina) [µg/mL] | MIC [4] [µg/mL] | MIC (Escherichia coli [5]) [µg/mL] | MIC [6] [µg/mL] | MIC (Enterococcus faecalis) [µg/mL] | MIC (Escherichia coli [7]) [µg/mL] | MIC (Staphylococcus aureus [8]) [µg/mL]
CC(=O)N[C@H]1[C@H](O)[C@@H](N)[C@@H](O[C@H]2[C@H](O)[C@@H](O[C@H]3O[C@H](CO)[C@@H](O)[C@H](N)[C@H]3O)[C@H](N)C[C@@H]2N)O[C@@H]1CN | 16 (≈ 30.5 µM) | 4 (≈ 7.63 µM) | 0.5 (≈ 0.953 µM) | 2 (≈ 3.81 µM) | 2 (≈ 3.81 µM) | > 128 | > 128 | 128 (≈ 244 µM) | 2 (≈ 3.81 µM) | > 128 | 8 (≈ 15.3 µM) | 2 (≈ 3.81 µM)
NC[C@H]1O[C@H](O[C@H]2[C@H](O)[C@@H](O[C@H]3O[C@H](CO)[C@@H](O)[C@H](N)[C@H]3O)[C@H](N)C[C@@H]2N)[C@H](N)[C@@H](O)[C@@H]1NC(=O)C1CCNCC1 | 2 (≈ 3.37 µM) | 2 (≈ 3.37 µM) | 0.25 (≈ 0.421 µM) | 2 (≈ 3.37 µM) | 8 (≈ 13.5 µM) | > 128 | 128 (≈ 216 µM) | 4 (≈ 6.74 µM) | 0.25 (≈ 0.421 µM) | 128 (≈ 216 µM) | 2 (≈ 3.37 µM) | 1 (≈ 1.68 µM)
Cc1ccccc1C(=O)NCC(=O)N[C@H]1[C@H](O)[C@@H](N)[C@@H](O[C@H]2[C@H](O)[C@@H](O[C@H]3O[C@H](CO)[C@@H](O)[C@H](N)[C@H]3O)[C@H](N)C[C@@H]2N)O[C@@H]1CN | 64 (≈ 97.3 µM) | 32 (≈ 48.7 µM) | 0.5 (≈ 0.76 µM) | 4 (≈ 6.08 µM) | 64 (≈ 97.3 µM) | > 128 | > 128 | > 128 | 8 (≈ 12.2 µM) | 64 (≈ 97.3 µM) | 4 (≈ 6.08 µM) | 2 (≈ 3.04 µM)
CN(C)[C@H]1[C@H](O)[C@@H](N)[C@@H](O[C@H]2[C@H](O)[C@@H](O[C@H]3O[C@H](CO)[C@@H](O)[C@H](N)[C@H]3O)[C@H](N)C[C@@H]2N)O[C@@H]1CN | > 128 | > 128 | 16 (≈ 31.3 µM) | 128 (≈ 251 µM) | 64 (≈ 125 µM) | > 128 | > 128 | > 128 | 32 (≈ 62.7 µM) | > 128 | 64 (≈ 125 µM) | 32 (≈ 62.7 µM)
NCCCC(=O)N[C@H]1[C@H](O)[C@@H](N)[C@@H](O[C@H]2[C@H](O)[C@@H](O[C@H]3O[C@H](CO)[C@@H](O)[C@H](N)[C@H]3O)[C@H](N)C[C@@H]2N)O[C@@H]1CN | 2 (≈ 3.52 µM) | 0.5 (≈ 0.881 µM) | < 0.06 | 1 (≈ 1.76 µM) | 1 (≈ 1.76 µM) | > 128 | 32 (≈ 56.4 µM) | 8 (≈ 14.1 µM) | 0.25 (≈ 0.44 µM) | 32 (≈ 56.4 µM) | 1 (≈ 1.76 µM) | 0.25 (≈ 0.44 µM)
NC[C@H]1O[C@H](O[C@H]2[C@H](O)[C@@H](O[C@H]3O[C@H](CO)[C@@H](O)[C@H](N)[C@H]3O)[C@H](N)C[C@@H]2N)[C@H](N)[C@@H](O)[C@@H]1O [BEKANAMYCIN] | > 128 | 64 (≈ 132 µM) | 0.25 (≈ 0.517 µM) | 4 (≈ 8.27 µM) | 16 (≈ 33.1 µM) | > 128 | > 128 | 64 (≈ 132 µM) | 32 (≈ 66.2 µM) | 64 (≈ 132 µM) | 4 (≈ 8.27 µM) | 1 (≈ 2.07 µM)
NC[C@H]1O[C@H](O[C@H]2[C@H](O)[C@@H](O[C@H]3O[C@H](CO)[C@@H](O)[C@H](N)[C@H]3O)[C@H](N)C[C@@H]2N)[C@H](N)[C@@H](O)[C@@H]1NC(=O)C1CCCCC1 | 4 (≈ 6.75 µM) | 8 (≈ 13.5 µM) | 0.25 (≈ 0.422 µM) | 2 (≈ 3.37 µM) | 32 (≈ 54 µM) | > 128 | > 128 | 64 (≈ 108 µM) | 1 (≈ 1.69 µM) | 64 (≈ 108 µM) | 2 (≈ 3.37 µM) | 1 (≈ 1.69 µM)
NC[C@@H]1O[C@@H](O[C@H]2[C@H](O)[C@@H](O[C@H]3O[C@H](CO)[C@@H](O)[C@H](N)[C@H]3O)[C@H](N)C[C@@H]2N)[C@@H](O)[C@H](O)[C@H]1O [KANAMYCIN A] | 128 (≈ 264 µM) | > 128 | 1 (≈ 2.06 µM) | 2 (≈ 4.13 µM) | 64 (≈ 132 µM) | > 128 | > 128 | > 128 | 8 (≈ 16.5 µM) | 64 (≈ 132 µM) | 4 (≈ 8.26 µM) | 2 (≈ 4.13 µM)
